Results: ChEMBL document CHEMBL1142645, “New variotin analogues from Aspergillus viridi-nutans” (2000)
≈ marks a conversion by molar mass, not a printed value. Calls of active or inactive are those of the source. No cut-off for these calls is given here.

What was measured:
Eremothecium coryli [1] = assay: Antifungal activity against Nematospora coryli ATCC 10647 upto 100 ug/mL after 24 hrs by microtiter plate assay; type: functional, organism-based
Method in brief: (§1)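 Broth microdilution in microtiter plates, following an earlier published method. Each test fungus was inoculated at 1×10^5 spores/mL. Plates were incubated for 24 h at 27 °C, and antifungal activity was then scored.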

Nadsonia fulvescens [2] = assay: Antifungal activity against Nadsonia fulvescens ATCC 24236 upto 100 ug/mL after 24 hrs by microtiter plate assay; type: functional, organism-based; method in brief: as §1
Paecilomyces variotii [3] = assay: Antifungal activity against Paecilomyces variotii ETH 114646 upto 100 ug/mL after 24 hrs by microtiter plate assay; type: functional, organism-based; method in brief: as §1
Fusarium oxysporum = assay: Antifungal activity against Fusarium oxysporum CBS 149.25 upto 100 ug/mL after 24 hrs by microtiter plate assay; type: functional, organism-based; method in brief: as §1
Rhodotorula glutinis [4] = assay: Antifungal activity against Rhodotorula glutinis ATCC 26085 upto 100 ug/mL after 24 hrs by microtiter plate assay; type: functional, organism-based; method in brief: as §1
Nadsonia fulvescens [5] = assay: Antifungal activity against Nadsonia fulvescens ATCC 24236 after 24 hrs by microtiter plate assay; type: functional; details: ATCC 24236, 24 h; method in brief: as §1
Rhodotorula glutinis [6] = assay: Antifungal activity against Rhodotorula glutinis ATCC 26085 after 24 hrs by microtiter plate assay; type: functional; details: ATCC 26085, 24 h; method in brief: as §1
Eremothecium coryli [7] = assay: Antifungal activity against Nematospora coryli ATCC 10647 after 24 hrs by microtiter plate assay; type: functional; details: ATCC 10647, 24 h; method in brief: as §1
Paecilomyces variotii [8] = assay: Antifungal activity against Paecilomyces variotii ETH 114646 after 24 hrs by microtiter plate assay; type: functional; method in brief: as §1
HeLa = assay: Cytotoxicity against human HeLa S3 cells by Giemsa staining; type: functional
HL-60 = assay: Cytotoxicity against human HL60 cells by Giemsa staining; type: functional
L1210 = assay: Cytotoxicity against mouse L1210 cells by Giemsa staining; type: functional

MIC (Nadsonia fulvescens [5]) [µg/mL] | MIC (Rhodotorula glutinis [6]) [µg/mL] | MIC (Eremothecium coryli [7]) [µg/mL] | MIC (Paecilomyces variotii [8]) [µg/mL] | Structure (SMILES) | Activity (Eremothecium coryli [1]) | Activity (Nadsonia fulvescens [2]) | Activity (Paecilomyces variotii [3]) | Activity (Fusarium oxysporum) | Activity (Rhodotorula glutinis [4]) | IC90 (HeLa) [µg/mL] | IC90 (HL-60) [µg/mL] | IC90 (L1210) [µg/mL]
 |  |  |  | CCCCC(/C=C(C)/C=C/C=C/C(=O)N1CCCC1CO)OC (configuration not stated) | inactive | inactive | inactive | inactive | inactive |  |  | 
1 (≈ 3.43 µM) | 1 (≈ 3.43 µM) | 1 (≈ 3.43 µM) | 1 (≈ 3.43 µM) | CCCC[C@@H](O)/C=C(C)/C=C/C=C/C(=O)N1CCCC1=O [PECILOCIN] |  |  |  |  |  |  |  | 
 |  |  |  | CCCCC(O)/C=C(C)/C=C/C=C/C(=O)N1CCCC1CO (configuration not stated) [VIRIDITIN] | inactive | inactive | inactive | inactive | inactive | 25 (≈ 81.3 µM) | 25 (≈ 81.3 µM) | 25 (≈ 81.3 µM)
